Screening data: PubChem BioAssay, The Scripps Research Institute Molecular Screening Center
Compounds with a hit are over-represented: about 0.63% of the library has one in this group of screens.
zfTRPN1 agonist – agonists of zebrafish TRPN1 channel; HEK293 zebrafish TRPN1-YFP, Fluo-8 calcium fluorescence; 100% = response to 87 µM carbachol; activation, % at 3 µM; actives 0.18% (n = 220,000);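 active = activation above its plate's cutoff, the mean activation of test wells on that plate plus 3 SD, cut at about 19% in these data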;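 also: 0% = DMSO alone and 100% = 87 µM carbachol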
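Material: zebrafish TRPN1-YFP in HEK293 cells. Doses: one dose of 3 µM, 0.3% DMSO. Incubation: dye 1 h 37 °C plus 30 min RT. Measured by: intracellular calcium fluorescence with Fluo-8.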
IDE cell inh – inhibitors of human insulin-degrading enzyme in cells | P14735 | HEK cells, FAbetaB cleavage, fluorescence polarization | inhibition, % at 5.59 µM | actives 0.41% (n = 320,000) | AID 434962;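 active = percent inhibition above the average of all tested compounds plus 3 SD, set per screening campaign, cut at about 16% in these data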;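 also: IDE supplied by intact live HEK cells; FP after avidin binding of uncleaved biotin substrate so inhibition keeps polarization high; 0% = DMSO wells and 100% = 60 µM reference IDE inhibitor Ii1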
TRPML3 agonist – human mucolipin-3 channel agonism | HEK293 TRPML3-YFP, Fluo-8 calcium fluorescence; 100% = the carbachol control signal | AID 1448 | Q8TDD5 | actives 0.29% (n = 220,000) | activation, % at 3 µM;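 active = activation above its plate's cutoff, the mean activation of the plate's test wells plus 3 SD, cut at about 12% in these data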;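 also: 0% = DMSO only wells and 100% = carbachol wells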
Target sequence (Q8TDD5 whole entry, looked up): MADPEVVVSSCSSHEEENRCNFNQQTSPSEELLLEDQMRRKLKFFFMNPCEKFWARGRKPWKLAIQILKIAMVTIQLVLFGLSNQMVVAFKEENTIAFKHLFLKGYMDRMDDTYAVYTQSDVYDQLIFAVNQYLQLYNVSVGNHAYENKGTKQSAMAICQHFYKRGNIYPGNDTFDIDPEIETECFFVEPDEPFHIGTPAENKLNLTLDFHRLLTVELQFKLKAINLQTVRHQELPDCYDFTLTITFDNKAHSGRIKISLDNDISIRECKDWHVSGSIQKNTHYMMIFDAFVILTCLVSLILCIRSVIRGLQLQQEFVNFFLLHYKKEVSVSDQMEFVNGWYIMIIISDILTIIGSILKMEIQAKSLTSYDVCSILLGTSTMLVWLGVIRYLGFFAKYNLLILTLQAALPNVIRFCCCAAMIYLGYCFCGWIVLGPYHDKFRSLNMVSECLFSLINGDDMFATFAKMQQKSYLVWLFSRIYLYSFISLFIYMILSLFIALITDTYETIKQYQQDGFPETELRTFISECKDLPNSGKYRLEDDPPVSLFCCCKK
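Test system: HEK293 cells stably carrying human TRPML3-YFP; Doses: single dose, 3 µM final nominal compound, 0.3% DMSO final; Schedule: dye loading 1 h 37 °C then 30 min ambient, 125 s read; Technique: Fluo-8 calcium fluorescence; Benchmarks: high control carbachol 87 µM, low control DMSO.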
IDE act – boosts human insulin-degrading enzyme activity in HEK cells; FAbeta-B cleavage, fluorescence polarization; 0% vehicle, 100% cell-free pure enzyme wells; P14735; activation, % at 5.96 µM; AID 493087; actives 0.073% (n = 340,000);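 active = activation above the mean of all tested compounds plus 3 SD, set per screening campaign, cut at about 17% in these data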
TRPN1 ag 2 – counter-screen for TRPML3 agonists: agonists of zebrafish TRPN1 channel; shares compounds with TRPML3 agonist; HEK293 zebrafish TRPN1-YFP, Fluo-8 calcium fluorescence; scaled: carbachol wells 100%, DMSO wells 0%; activation, % at 3 µM; actives 10% (n = 310); AID 1525;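 active = mean activation over replicates above a set limit taken from the earlier TRPN1 channel primary screen, cut at about 19% in these data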;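 also: 100% = carbachol and 0% = 0.3% DMSO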
TRPML3 ag conf – confirmation of human TRPML3 channel agonists | shares compounds with TRPML3 agonist | HEK293 TRPML3-YFP, Fluo-8 calcium fluorescence; 100% set by carbachol, 0% by DMSO | activation, % at 3 µM | actives 80% (n = 310);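 active = activation above a set limit derived from the earlier primary screen, cut at about 12% in these data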
The depositor's hits bear a star; x = no result given.

SMILES	zfTRPN1 agonist	IDE cell inh	TRPML3 agonist	IDE act	TRPN1 ag 2	TRPML3 ag conf
COc1ccc(OCc2n(CC(=O)OC3CC(C)CCC3C(C)C)c3ccccc3[n+]2C)cc1 (configuration not stated)	-2.0	-0.2	-0.3	18.2*	x	x
CN1CCN(C(=O)CCCN2C(=O)/C(=C/c3cccc(Br)c3)SC2=S)CC1	x	x	x	2.9	x	x
O=C(Nc1cccc(C(F)(F)F)c1)c1ccc(Cn2cc(Br)cn2)o1	1.0	12.7	-2.0	-6.5	x	x
O=C(C1=C(O)C(=O)N(c2nccs2)C1c1ccccc1)c1cc2ccccc2o1 (configuration not stated)	16.1	-9.5	12.2*	8.2	5.2	1.9
Cn1c(SCCOc2ccc(F)cc2)nnc1-c1ccncc1	0.9	9.2	0.5	-6.5	x	x
COc1cc2[nH]c3c(N4CCN(c5ccccn5)CC4)ncnc3c2cc1OC	1.7	15.0	0.6	-0.1	x	x
Cc1ccc(S(=O)(=O)NCCS(=O)(=O)N2CCN(c3ccccc3)CC2)cc1	x	-1.8	x	5.3	x	x
CN(C1CCCCC1)S(=O)(=O)c1cccc(C(=O)OCC(=O)NC2CCCc3ccccc32)c1 (configuration not stated)	4.0	-7.2	69.5*	6.0	4.3	61.2*
CN(C)c1ccc(/C=N\NC(=S)SCN2C(=O)C3CCC(C)(C2=O)C3(C)C)cc1 (configuration not stated)	0.1	4.6	16.4*	2.2	0.1	-0.2
CC(C)CN(C(=O)c1ccc(-n2cncn2)c([N+](=O)[O-])c1)C1CCS(=O)(=O)C1 (configuration not stated)	x	5.8	x	1.5	x	x
O=C(Nc1ccccc1)Nc1ccc2nnsc2c1	18.1	3.7	7.7	-3.6	x	x
CCN(C1CCCCC1)S(=O)(=O)c1cc(C)ccc1OC	-1.3	-2.0	22.4*	4.4	-1.6	34.8*
CCOC(=O)c1ccc2nc(C)c(C)nc2c1	1.5	-1.2	0.9	8.0	x	x
Nc1ccc2c(c1)Cc1cc([N+](=O)[O-])ccc1-2	13.4	6.6	15.5*	1.7	x	x
C=C(C)COc1ccc(-c2[nH]ncc2Oc2ccccc2OC)c(O)c1	-1.7	-0.5	-1.5	2.5	x	x
CCCN1CCC(=O)N([C@H](CSc2ccc(OC)cc2)c2ccccc2)CC1	x	-1.4	x	-0.9	x	x
Cc1csc2c(N3CCN(C(=O)Nc4ccccc4)CC3)ncnc12	8.4	12.0	4.3	-14.1	x	x
O=C1C2C3C=CC(C3)C2C(=O)N1c1ccc(N2CCN(c3ccccn3)CC2)c([N+](=O)[O-])c1 (configuration not stated)	8.6	4.0	15.8*	4.4	8.7	20.5*
CC(c1ccccc1)N(NC(=O)C(O)(c1ccccc1)c1ccccc1)C(=O)c1ccccc1 (configuration not stated)	-1.4	-1.5	12.7*	3.0	-0.7	65.0*
CC12CCC(C(=O)N(CSC(=S)N/N=C\c3ccccc3O)C1=O)C2(C)C (configuration not stated)	-0.5	0.9	67.3*	-3.4	2.4	1.9
Cn1c(SCc2nc(-c3ccccc3)no2)nnc1-c1cccs1	-1.1	12.1	0.0	-11.6	x	x
FC(F)(F)c1cccc(-c2nc3nc(Cl)c(Cl)nc3[nH]2)c1	31.8*	-1.2	14.3*	2.6	x	x
O=S(=O)(O)c1cccc2c(N=Nc3ccc(O)c4ncccc34)cccc12	x	-25.8	x	36.4*	x	x
Nc1nonc1-n1nnc(C(=O)N/N=C/c2ccc(OCc3ccccc3F)cc2)c1CNc1ccccc1	x	5.0	x	-3.5	x	x
CCOc1ccc(S(=O)(=O)NC(C)(C)C)cc1-c1nc2c(C(C)(C)C)nn(C)c2c(=O)[nH]1	-0.7	1.1	24.1*	-1.9	1.7	147.3*
SMILES	zfTRPN1 agonist	IDE cell inh	TRPML3 agonist	IDE act	TRPN1 ag 2	TRPML3 ag conf
COC(=O)c1[nH]c2c(c1C)C(=O)CC(c1cccs1)C2 (configuration not stated)	1.3	0.1	25.7*	1.6	-0.1	-0.4
CCn1c(SCC(=O)Nc2nc(-c3ccc(C)cc3)cs2)nnc1-c1ccccc1O	0.1	6.4	-0.1	-6.6	x	x
COc1ccc(OC)c(C2=NOC(C(=O)Nc3cc(C)on3)C2)c1 (configuration not stated)	-0.8	-1.1	-0.3	2.2	x	x
CCN(C1CCCCC1)S(=O)(=O)c1ccc(OC)c(C)c1	-0.8	1.7	25.7*	4.8	-2.5	86.7*
CCCc1cc(=O)n2c(nc3ccccc32)[nH]1	-0.3	0.4	0.5	-0.3	x	x
COc1ccc(N(C)S(=O)(=O)c2ccc(C)cc2)c([N+](=O)[O-])c1	-1.8	2.9	35.5*	2.7	-0.6	42.0*
O=C(O)c1ccccc1-c1ccc(/C=C/c2cc(C(F)(F)F)[nH]c(=O)n2)o1	81.2*	x	28.1*	-16.2	x	x
COc1ccc(/C=N\NC(=S)SCN2C(=O)C3CCC(C)(C2=O)C3(C)C)cc1 (configuration not stated)	-0.7	2.4	38.5*	3.0	0.2	0.3
Cc1ccccc1N1CCN(S(=O)(=O)c2ccccc2)CC1	-0.6	3.7	64.5*	1.6	-2.0	35.9*
Cc1c(C(=O)Nc2ccc3c(c2)OCO3)sc2nc(-c3ccccc3)cn12	1.2	10.6	1.5	-5.8	x	x
NC(=O)c1ccccc1OCC(=O)Nc1ccc(Cl)c(Cl)c1	3.2	-1.8	1.9	3.3	x	x
CCOC(=O)C1(C)NC(c2cccs2)C2C(=O)N(c3ccc(OC)cc3)C(=O)C21 (configuration not stated)	-0.1	-8.5	0.0	x	x	x
COc1ccc(CN(Cc2cc3cccc(C)c3n3nnnc23)C(=O)N2CCOCC2)cc1	1.5	-4.4	0.6	2.5	x	x
COc1cccc(CN(Cc2ccco2)C(c2ccc(F)cc2)c2nnnn2C(C)(C)C)c1 (configuration not stated)	0.5	1.6	25.5*	3.7	6.1	26.1*
CC(OC(=O)c1ncc(Cl)c(Cl)c1Cl)C(=O)NC1(C#N)CCCCC1 (configuration not stated)	x	8.3	x	5.4	x	x
Cc1ccc(S(=O)(=O)c2c(C)nn(C(C)(C)C)c2OC(=O)C(C)(C)C)cc1	4.4	-2.3	46.0*	2.1	4.8	38.8*
CCOc1ccc(-c2nc(CSCC(=O)NCc3ccco3)c(C)o2)cc1	-0.1	8.8	-0.1	5.3	x	x
CC(C)c1nnc(N2C(=O)C(O)=C(C(=O)c3cccs3)C2c2ccccc2)s1 (configuration not stated)	182.7*	x	114.4*	-7.6	x	x
COc1ccc(C(=O)CSc2nnn(-c3cccc(NC(C)=O)c3)n2)cc1	7.1	-1.3	12.2*	x	12.1	21.3*
O=C(C1=C(O)C(=O)N(CCc2ccccc2)C1c1ccncc1)c1cc2ccccc2o1 (configuration not stated)	-0.6	4.4	-0.7	4.7	x	x
COc1ccc(N(CC(=O)NCc2ccc(F)cc2)C(=O)c2snc(C(N)=O)c2N)cc1OC	x	3.7	x	2.1	x	x
